Laboratory results from ChEMBL document CHEMBL1138635, “Myxopyronin B analogs as inhibitors of RNA polymerase, synthesis and biological evaluation” (Bioorg Med Chem Lett, 2004).
≈ marks a conversion by molar mass, not a printed value. Values belong to the molecule of their own block, whether it stands above or below them.

Key:
Staphylococcus aureus = experiment: Minimum inhibitory concentration against Staphylococcus aureus; assay type: functional
Procedure, shortened: (§1)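 Growth inhibition by serial dilution. MIC reported in µg/mL as the average of triplicate measurements.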

Escherichia coli [1] = experiment: Minimum inhibitory concentration against Escherichia coli (Tol C); assay type: functional; procedure, shortened: as §1
[2] = target: DNA-directed RNA polymerase subunit beta (Escherichia coli K-12, UniProt P0A8V2); experiment: In vitro inhibitory activity against RNA polymerase of Escherichia coli
Sequence of DNA-directed RNA polymerase subunit beta (P0A8V2 whole entry): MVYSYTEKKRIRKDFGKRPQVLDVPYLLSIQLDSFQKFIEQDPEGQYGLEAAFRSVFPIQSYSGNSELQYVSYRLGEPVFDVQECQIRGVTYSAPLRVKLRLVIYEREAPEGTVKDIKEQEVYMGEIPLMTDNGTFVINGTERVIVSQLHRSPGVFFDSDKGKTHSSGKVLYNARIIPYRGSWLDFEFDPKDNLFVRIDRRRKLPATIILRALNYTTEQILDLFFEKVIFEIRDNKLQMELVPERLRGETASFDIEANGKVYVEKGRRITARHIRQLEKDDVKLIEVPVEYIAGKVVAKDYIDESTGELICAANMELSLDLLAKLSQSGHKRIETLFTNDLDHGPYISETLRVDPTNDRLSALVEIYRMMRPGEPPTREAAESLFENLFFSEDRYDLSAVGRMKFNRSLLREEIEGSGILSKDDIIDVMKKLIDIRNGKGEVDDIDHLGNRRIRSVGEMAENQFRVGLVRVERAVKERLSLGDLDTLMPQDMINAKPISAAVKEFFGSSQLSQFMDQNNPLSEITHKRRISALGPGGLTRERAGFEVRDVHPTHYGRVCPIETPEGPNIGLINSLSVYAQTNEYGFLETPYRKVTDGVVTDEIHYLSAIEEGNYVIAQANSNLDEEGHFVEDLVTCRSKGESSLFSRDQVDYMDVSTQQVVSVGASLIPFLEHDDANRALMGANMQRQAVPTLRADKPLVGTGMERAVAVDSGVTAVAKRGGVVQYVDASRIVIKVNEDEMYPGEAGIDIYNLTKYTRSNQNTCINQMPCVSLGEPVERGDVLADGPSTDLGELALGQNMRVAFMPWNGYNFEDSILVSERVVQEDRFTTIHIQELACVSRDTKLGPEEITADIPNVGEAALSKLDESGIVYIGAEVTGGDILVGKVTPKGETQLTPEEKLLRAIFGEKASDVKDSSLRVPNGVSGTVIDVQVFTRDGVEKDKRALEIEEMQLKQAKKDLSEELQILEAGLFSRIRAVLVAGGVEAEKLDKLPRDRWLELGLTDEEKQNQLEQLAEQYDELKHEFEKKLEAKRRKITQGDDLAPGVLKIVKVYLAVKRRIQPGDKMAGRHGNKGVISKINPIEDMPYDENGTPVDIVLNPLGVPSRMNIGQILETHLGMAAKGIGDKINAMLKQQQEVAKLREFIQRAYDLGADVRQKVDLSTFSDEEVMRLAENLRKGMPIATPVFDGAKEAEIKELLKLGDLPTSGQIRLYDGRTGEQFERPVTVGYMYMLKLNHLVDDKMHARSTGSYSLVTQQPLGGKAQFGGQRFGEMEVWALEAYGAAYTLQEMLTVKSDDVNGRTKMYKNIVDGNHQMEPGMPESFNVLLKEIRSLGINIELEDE
Procedure, shortened: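 E. coli RNAP activity measured by a nucleotide-coupled assay that links pyrophosphate release to NADPH. NADPH was read by fluorescence (emission ~440 nm) instead of absorbance at 340 nm. IC50 was determined; for weak inhibitors, percent inhibition at 10 µM was reported instead. Selected compounds were also tested by radiolabeled nucleotide incorporation into RNA.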

Escherichia coli [3] = experiment: Minimum inhibitory concentration against Escherichia coli; assay type: functional; procedure, shortened: as §1
[4] = target: DNA-directed RNA polymerase subunit beta (Escherichia coli K-12) (UniProt P0A8V2); experiment: In vitro percent inhibition against RNA polymerase of Escherichia coli in nucleotide coupled NADPH/pyrophosphate release assay at 10 uM; assay type: functional
Sequence of DNA-directed RNA polymerase subunit beta (Escherichia coli K-12) (P0A8V2 whole entry, looked up): as the sequence (P0A8V2 whole entry) above
Procedure, shortened: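 E. coli RNA polymerase activity measured in a nucleotide-coupled NADPH/pyrophosphate release assay. NADPH was read by fluorescence (emission ~440 nm) rather than absorbance at 340 nm. For weaker inhibitors, percent inhibition was recorded at 10 µM instead of an IC50.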

SMILES: CCCC/C(C)=C\C=C(\C)C(=O)c1c(O)cc(C(C)CC/C=C/NC(=O)OC)oc1=O (centres undefined)
MIC (Staphylococcus aureus): 16 mg/L (≈ 37.1 µM)
MIC (Escherichia coli [1]): 16 mg/L (≈ 37.1 µM)
IC50 [2]: 2.5 µM
MIC (Escherichia coli [3]): > 64 mg/L

SMILES: CCCC/C(C)=C/C=C(\C)C(=O)c1c(O)cc(C(C)CC/C=C/NC(=O)OC)oc1=O (centres undefined)
MIC (Staphylococcus aureus): 1 mg/L (≈ 2.32 µM)
MIC (Escherichia coli [1]): 2 mg/L (≈ 4.63 µM)
IC50 [2]: 0.92 µM
MIC (Escherichia coli [3]): > 64 mg/L

SMILES: CCCC/C(C)=C/C=C(\C)C(=O)c1c(O)cc(C(C)CC/C=C\NC(=O)OC)oc1=O (centres undefined)
MIC (Staphylococcus aureus): 4 mg/L (≈ 9.27 µM)
MIC (Escherichia coli [1]): 4 mg/L (≈ 9.27 µM)
IC50 [2]: 1.26 µM
MIC (Escherichia coli [3]): > 64 mg/L

SMILES: CCCC/C(C)=C/C=C(\C)C(=O)c1c(O)cc(CCC/C=C/NC(=O)OC)oc1=O [DESMETHYL MYXOPYRONIN B]
MIC (Staphylococcus aureus): 4 mg/L (≈ 9.58 µM)
MIC (Escherichia coli [1]): 1 mg/L (≈ 2.4 µM)
IC50 [2]: 0.34 µM
MIC (Escherichia coli [3]): > 64 mg/L

SMILES: CCCC/C(C)=C/C=C(\C)C(=O)c1c(O)cc(C(C)CCCCNC(=O)OC)oc1=O (centres undefined)
MIC (Staphylococcus aureus): 64 mg/L (≈ 148 µM)
MIC (Escherichia coli [1]): 8 mg/L (≈ 18.5 µM)
IC50 [2]: 4 µM
MIC (Escherichia coli [3]): > 64 mg/L

SMILES: CCCC/C=C/C=C(\C)C(=O)c1c(O)cc(C(C)CC/C=C/NC(=O)OC)oc1=O (centres undefined)
MIC (Staphylococcus aureus): 16 mg/L (≈ 38.3 µM)
MIC (Escherichia coli [1]): 2 mg/L (≈ 4.79 µM)
IC50 [2]: 1.04 µM
MIC (Escherichia coli [3]): > 64 mg/L

SMILES: CCCC/C(C)=C/C=C(\C)C(=O)c1c(OC)cc(C(C)CC/C=C/NC(=O)OC)oc1=O (centres undefined)
MIC (Staphylococcus aureus): > 64 mg/L
MIC (Escherichia coli [1]): > 64 mg/L
IC50 [2]: 4.2 µM
MIC (Escherichia coli [3]): > 64 mg/L

The remaining lines, values ahead:

MIC (Staphylococcus aureus): > 64 mg/L
inhibition [4]: < 20%
MIC (Escherichia coli [1]): > 64 mg/L
MIC (Escherichia coli [3]): > 64 mg/L
SMILES: CCCC/C(C)=C/C=C(\C)C(=O)c1c(O)cc(C(C)CCCC=O)oc1=O (centres undefined)

MIC (Staphylococcus aureus): > 64 mg/L
inhibition [4]: < 20%
MIC (Escherichia coli [1]): > 64 mg/L
MIC (Escherichia coli [3]): > 64 mg/L
SMILES: CCCC/C(C)=C/C=C(\C)C(=O)c1c(O)cc(C(C)CC/C=C/C(=O)OC)oc1=O (centres undefined)

MIC (Staphylococcus aureus): > 64 mg/L
inhibition [4]: < 20%
MIC (Escherichia coli [1]): > 64 mg/L
MIC (Escherichia coli [3]): > 64 mg/L
SMILES: CCCC/C(C)=C/C=C(\C)C(=O)c1c(O)cc(C(C)CC/C=C/NC(=O)OCCN2CCOCC2)oc1=O (centres undefined)

MIC (Staphylococcus aureus): > 64 mg/L
inhibition [4]: < 20%
MIC (Escherichia coli [1]): > 64 mg/L
MIC (Escherichia coli [3]): > 64 mg/L
SMILES: CCC(=O)c1c(O)cc(C(C)CC/C=C/NC(=O)OC)oc1=O (centres undefined)

MIC (Staphylococcus aureus): > 64 mg/L
inhibition [4]: < 20%
MIC (Escherichia coli [1]): > 64 mg/L
MIC (Escherichia coli [3]): > 64 mg/L
SMILES: CCCC/C(C)=C/CNC(=O)c1c(O)cc(C(C)CC/C=C/NC(=O)OC)oc1=O (centres undefined)

MIC (Staphylococcus aureus): > 64 mg/L
inhibition [4]: < 20%
MIC (Escherichia coli [1]): > 64 mg/L
MIC (Escherichia coli [3]): > 64 mg/L
SMILES: CCCC/C(C)=C/C=C(\C)C(=O)c1c(O)cc(C(C)Cc2cccc(NC(=O)OC)c2)oc1=O (centres undefined)

MIC (Staphylococcus aureus): 64 mg/L (≈ 153 µM)
inhibition [4]: 70%
MIC (Escherichia coli [1]): 32 mg/L (≈ 76.6 µM)
MIC (Escherichia coli [3]): > 64 mg/L
SMILES: CCCC/C(C)=C/C=C/C(=O)c1c(O)cc(C(C)CC/C=C/NC(=O)OC)oc1=O (centres undefined)

MIC (Staphylococcus aureus): > 64 mg/L
inhibition [4]: < 20%
MIC (Escherichia coli [1]): > 64 mg/L
MIC (Escherichia coli [3]): > 64 mg/L
SMILES: CCCC/C(C)=C/C=C(\C)C(=O)c1c(O)cc(C(C)Cc2ccc(NC(=O)OC)cc2)oc1=O (centres undefined)

MIC (Staphylococcus aureus): > 64 mg/L
inhibition [4]: < 20%
MIC (Escherichia coli [1]): > 64 mg/L
MIC (Escherichia coli [3]): > 64 mg/L
SMILES: CCCC/C(C)=C/C=C(\C)C(=O)c1c(O)cc(C(C)CC/C=C/NC(=O)OCCN(C)C)oc1=O (centres undefined)
